Measurements published in ChEMBL document CHEMBL2150903, “Synthesis and screening of novel vitamin E derivatives for anticancer functions” (Eur J Med Chem, 2012).
Activity calls are given as the source filed them. No cut-off for these calls is given here.

How the values were obtained:
Assay type in all cases: functional, cell-based
Mus musculus = organism: Mus musculus; test: Induction of apoptosis in mouse 66cl-4GFP cells assessed as PARP cleavage at 20 uM after 15 hrs by Western blot analysis
Summary of the method: (§1)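 Cells grown in MEM with 10% FBS, glutamine, penicillin/streptomycin, non-essential amino acids and 2× MEM vitamins; serum cut to 2% for treatment. Compounds dissolved in DMSO (40 mM stock); DMSO vehicle control. Treatment 15 h, then Western blot of whole-cell extracts for PARP cleavage. Primary antibody in 0.1% BSA/TBST overnight at 4 °C, then HRP-conjugated secondary. Two separate experiments.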

MCF7 [1] = test: Induction of apoptosis in human MCF7 cells assessed as PARP cleavage at 20 uM after 15 hrs by Western blot analysis; summary of the method: as §1
MDA-MB-231 [2] = test: Induction of apoptosis in human MDA-MB-231 cells at 20 and 40 uM by […]
MDA-MB-231 [3] = test: Induction of apoptosis in human MDA-MB-231 cells by AnnexinV/PI/FITC-based flow cytometric analysis
MCF7 [4] = test: Induction of apoptosis in human MCF7 cells at 40 uM by AnnexinV/PI/FITC-based flow cytometric analysis
MDA-MB-231 [5] = test: Induction of apoptosis in human MDA-MB-231 cells assessed as PARP cleavage at 20 uM after 15 hrs by Western blot analysis; summary of the method: as §1
MCF7 [6] = test: Induction of apoptosis in human MCF7 cells at 20 uM by AnnexinV/PI/FITC-based flow cytometric analysis
MCF7 [7] = test: Induction of apoptosis in human MCF7 cells by AnnexinV/PI/FITC-based flow cytometric analysis

SMILES | Activity (Mus musculus) | Activity (MCF7 [1]) | Activity (MDA-MB-231 [2]) | EC50 (MDA-MB-231 [3]) | Activity (MCF7 [4]) | Activity (MDA-MB-231 [5]) | Activity (MCF7 [6]) | EC50 (MCF7 [7])
Cc1c(C)c2c(c(C)c1OCC(=O)O)CC[C@@](C)(COCCC(C)CCCC(C)CCCC(C)C)O2 (mixture of isomers) | Active | Active | Active | 18 µM | Active | Active | Active | 21 µM
CC(C)CCCC(C)CCCC(C)CCOCC1(C)CCc2cc(O)c(F)cc2O1 (racemic) |  | Active |  |  |  |  |  | 
Cc1c(C)c2c(c(C)c1OCC(=O)O)CC[C@@](C)(CCC[C@H](C)CCC[C@H](C)CCCC(C)C)O2 [.ALPHA.-TOCOPHERYLOXYACETIC ACID] | Active | Active | Active | 35 µM | Active | Active | Active | 51 µM
CC(C)CCC[C@@H](C)CCC[C@@H](C)CCC[C@]1(C)CCc2cc(O)c(F)cc2O1 | inactive | inactive |  |  |  | inactive |  | 
CC(C)CCCC(C)CCCC(C)CCOCC1(C)CCc2cc(OCC(=O)O)c(F)cc2O1 (racemic) | Active | Active | Active | 27 µM | Active | Active |  | 35 µM
CC(C)CCCC(C)CCCC(C)CCCC1(C)CCc2cc(OCC(=O)O)c(F)cc2O1 (racemic) | Active | Active |  | 34 µM |  |  |  | 60 µM
Cc1c(C)c2c(c(C)c1OCC(=O)O)CC[C@](C)(COCCC(C)CCCC(C)CCCC(C)C)O2 (mixture of isomers) | Active | Active | Active | 16 µM | Active | Active |  | 29 µM
